Data reported in ChEMBL document CHEMBL1132586, “New water-soluble duocarmycin derivatives: synthesis and antitumor activity of A-ring pyrrole compounds bearing beta-heteroarylacryloyl groups” (J Med Chem, 1999).

How the values were obtained:
CCRF S-180 [1] = assay: Compound was tested in vivo for antitumor activity against murine sarcoma 180 in mice at 0.25 mg/kg dosage and efficacy is expressed as T/C (mice were implanted subcutaneously with tumor cells and the drug was dosed intravenously); format: functional, Mus musculus; details: route intravenous
In short: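 Sarcoma 180 cells passaged in adult male ddY mice and inoculated sc at the axillary region, 5 mice/group; iv dosing began 1 day after inoculation. Tumour volume = length × width²/2. T/C is treated over control mean tumour volume; effective at ≤42%, Mann–Whitney U test (p < 0.05).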

Mus musculus [2] = organism: Mus musculus; assay: Compound was tested for hematotoxicity and the number of white blood cells of tumor bearing mice on day 4(percent of control) was determined, expressed as percent of control; format: functional
In short: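 Sarcoma 180-bearing mice dosed iv starting 1 day after sc tumour inoculation; 4 days later orbital-vein blood drawn and white blood cells counted on a microcell counter; value is treated count as percent of control.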

Mus musculus [3] = organism: Mus musculus; assay: Compound was tested for hematotoxicity and the number of peripheral platelets of normal mice on day 7 (percent of control) was determined, expressed as percent of control; format: functional
In short: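 Normal male ddY mice (mean weight 20 ± 1 g) given a single iv tail-vein injection of drug dissolved in saline; 7 days later orbital-vein blood drawn and platelets counted on a microcell counter; value is treated count as percent of control.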

HeLa [4] = assay: Compound was tested in vitro for anticellular activity against HeLa S3 cell growth at 1-hour exposure.; format: functional, cell-based; details: Homo sapiens
CCRF S-180 [5] = assay: Compound was tested in vivo for antitumor activity against murine sarcoma 180 in mice at 4 mg/kg dosage and efficacy is expressed as T/C (mice were implanted subcutaneously with tumor cells and the drug was dosed intravenously); details: route intravenous
HeLa [6] = assay: Compound was tested in vitro for anticellular activity against HeLa S3 cell growth at 72-hour exposure.; format: functional, cell-based; details: Homo sapiens
[7] = Aqueous solubility of the compound; format: physicochemical; details: water; read-out: S

SMILES	T/C (CCRF S-180 [1])	Hematotoxicity (Mus musculus [2]) [%]	Hematotoxicity (Mus musculus [3]) [%]	IC50 (HeLa [4]) [nM]	T/C (CCRF S-180 [5])	IC50 (HeLa [6]) [nM]	solubility [7] [mg/mL]
COC(=O)c1c(C)[nH]c2c1[C@@]13C[C@@H]1CN(C(=O)/C=C/c1ccc(OC)cc1)C3=CC2=O	0.34	63	50				
COC(=O)c1c(C)[nH]c2c1[C@@]13C[C@@H]1CN(C(=O)/C=C/c1ccc(OC)nc1)C3=CC2=O		84	50	3.3	0.6	0.42	
COC(=O)c1c(C)[nH]c2c1[C@@]13C[C@@H]1CN(C(=O)/C=C/c1cnc(OC)nc1)C3=CC2=O	0.45	86	28	2.5		0.9	
COC(=O)c1c(C)[nH]c2c1[C@@]13C[C@@H]1CN(C(=O)/C=C/c1ccc(OC)cn1)C3=CC2=O				9.7		2.9	
COC(=O)c1c(C)[nH]c2c1[C@@]13C[C@@H]1CN(C(=O)/C=C/c1ccc(OC)nn1)C3=CC2=O				0.5		0.28	
COC(=O)c1c(C)[nH]c2c(OC(=O)N3CCN(C)CC3)cc3c(c12)[C@H](CBr)CN3C(=O)/C=C/c1ccc(OC)cn1.Cl	0.5	105	38	1300		150	> 20
COC(=O)c1c(C)[nH]c2c(OC(=O)N3CCN(C)CC3)cc3c(c12)[C@H](CBr)CN3C(=O)/C=C/c1cnc(OC)nc1.Cl	0.26	69	26	1300		170	> 20
COC(=O)c1c(C)[nH]c2c(OC(=O)N3CCN(C)CC3)cc3c(c12)[C@H](CBr)CN3C(=O)/C=C/c1ccc(OC)nn1.Cl	0.31	115	51	1100		90	> 20
COC(=O)c1c(C)[nH]c2c(OC(=O)N3CCN(C)CC3)cc3c(c12)[C@H](CBr)CN3C(=O)/C=C/c1ccc(OC)nc1.Cl	0.36	92	38	900		110	> 20
